According to PMC10527240 (International journal of biological macromolecules, 2023):

Tests used:
HRPT cells = assay: Palmitate-induced lipoapoptosis by TUNEL in HRPT cells; format: cell-based, human; conditions: for Effect on palmitate-induced lipoapoptosis: drug 5 μM, 2 hr, then palmitate 100 μM, 16 hr
How it was run: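 Immortalized human kidney proximal tubule cells were grown to near confluence on glass coverslips. They were preincubated with test compound (5 μM, 2 hr, 37°C), then albumin-complexed palmitate was added (100 μM, 16 hr, 37°C). Fixed cells were scored by TUNEL under fluorescence microscopy at 400X by blinded operators, ten random fields, one experiment. Mean ± SD; ANOVA.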

human FATP2 = human FATP2 (Homo sapiens, UniProt O14975); assay: BODIPY-C16 FA uptake in HRPT cells stably expressing human FATP2; format: cell-based

| Molecule | Effect on palmitate-induced lipoapoptosis (HRPT cells) | IC50 (HRPT cells; read-out: IC50 for palmitate-induced apoptosis, compound 2 hr 37° C, then palmitate 100 μM, 16 hr) | IC50 (human FATP2) |
| --- | --- | --- | --- |
| Grassofermata | increased apoptosis |  |  |
| Cc1ccc2c(c1)C1(NN=C(c3ccccc3)S1)C(=O)N2 (centres unmarked) [Compound 1] | protective | 600 nM |  |
| O=C1Nc2ccc(Br)cc2C12NN=C(c1ccccc1)S2 (centres unmarked) [Lipofermata] | protective |  |  |
| CCCCCc1cccc(CC(=O)O)c1 [PBI-4050] |  |  | > 500000 nM |
